The source of these data is ChEMBL document CHEMBL3804810, “A structural insight into the P1S1 binding mode of diaminoethylphosphonic and phosphinic acids, selective inhibitors of alanine aminopeptidases” (Eur J Med Chem, 2016).

Calls of active or inactive are those of the source. The calls are words filed in the database; no cut-off is given here.

The target of the first assay is T1, Cytosol aminopeptidase (Sus scrofa) (UniProt P28839).
T1 sequence (whole entry): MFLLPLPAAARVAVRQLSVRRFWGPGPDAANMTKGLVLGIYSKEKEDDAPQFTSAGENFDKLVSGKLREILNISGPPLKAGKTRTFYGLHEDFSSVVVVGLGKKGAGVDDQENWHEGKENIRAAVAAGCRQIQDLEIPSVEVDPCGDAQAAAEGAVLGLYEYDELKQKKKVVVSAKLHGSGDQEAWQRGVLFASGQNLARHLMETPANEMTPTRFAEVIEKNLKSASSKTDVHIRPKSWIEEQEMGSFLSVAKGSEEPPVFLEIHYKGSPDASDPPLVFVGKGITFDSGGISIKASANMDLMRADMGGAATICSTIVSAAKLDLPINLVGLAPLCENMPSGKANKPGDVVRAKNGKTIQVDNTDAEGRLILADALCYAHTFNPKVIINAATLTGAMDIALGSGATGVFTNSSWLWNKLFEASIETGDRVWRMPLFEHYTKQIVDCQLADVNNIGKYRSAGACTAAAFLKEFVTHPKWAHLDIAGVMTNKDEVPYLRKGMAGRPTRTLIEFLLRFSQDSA
Kind of assay: Inhibition of porcine kidney leucine aminopeptidase M17 using Leu-AMC as substrate up to 0.8 mM preincubated for 30 to 60 mins followed by substrate addition measured for 15 mins by spectrofluorimetric analysis.
Regarding `NC(CN1CCOCC1)P(=O)(O)O` (stereo not drawn), the inhibition entry is “inactive”.

The next assay addresses T2, Cytosol aminopeptidase (Sus scrofa, UniProt P28839).
T2 sequence (P28839 whole entry): T1 sequence (whole entry)
The experiment in a line: Inhibition of porcine kidney leucine aminopeptidase M17 using L-leucine p-nitro-anilide as substrate by spectrophotometric analysis.
As a reminder, the Ki is the dissociation constant of the complex between target and ligand, obtained from inhibition or displacement. The compound `CC(NCC(N)P(=O)(O)O)c1ccccc1` (stereo not drawn) returned a Ki of 600 µM.

`NC(CN1CCCCC1)P(=O)(O)O` (stereo not drawn) displayed a Ki of 1410 µM.

On to `NC(CNCc1ccccc1)P(=O)(O)O` (stereo not drawn), for which the affinity, expressed as Ki, was 350 µM.

The target of another assay is T2, Cytosol aminopeptidase. Kind of assay: Inhibition of porcine kidney leucine aminopeptidase M17 using Leu-AMC as substrate preincubated for 30 to 60 mins followed by substrate addition measured for 15 mins by spectrofluorimetric analysis. The procedure, abridged: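 Inhibitor concentrations were tested up to 800 μM against the porcine kidney enzyme. Values are reported as inhibition constants (Ki).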
Take `NC(CNC1CCCCCC1)P(=O)(O)O` (stereo not drawn): the affinity corresponds to a Ki of 20.8 µM.

Compound `COc1ccc(CCNCC(N)P(=O)(O)O)cc1` (stereo not drawn) had a Ki of 19.5 µM.

With `NC(CNCC1CCNCC1)P(=O)(O)O` (stereo not drawn), the affinity, expressed as Ki, was 68.4 µM.

The compound `CCCCCCNCC(N)P(=O)(O)O` (stereo not drawn) yielded a Ki of 119 µM.

Regarding `CCCNCC(N)P(=O)(O)CC(Cc1ccccc1)C(=O)O` (stereo not drawn), affinity was put at a Ki of 21 µM.

`NCc1ccc(CNCC(N)P(=O)(O)O)cc1` (stereo not drawn) displayed a Ki of 26.5 µM.

The compound `NC1CCCCC1NCC(N)P(=O)(O)O` (stereo not drawn) had a Ki of 240 µM.

For the compound `NCC(N)P(=O)(O)CC(Cc1ccccc1)C(=O)O` (stereo not drawn), affinity was put at a Ki of 64.4 µM.

The compound `NC(CNCCc1ccccc1)P(=O)(O)O` (stereo not drawn) displayed a Ki of 108 µM.

`Nc1ccc(CNCC(N)P(=O)(O)O)cc1` (stereo not drawn) came in with a Ki of 7.02 µM.

On to `COc1ccc(CNCC(N)P(=O)(O)O)cc1` (stereo not drawn), for which the Ki came out at 26.2 µM.

Regarding `NCCNCC(N)P(=O)(O)O` (stereo not drawn), the Ki was 289 µM.

Compound `NC(CNC1CCCCC1)P(=O)(O)CC(Cc1ccccc1)C(=O)O` (stereo not drawn) had a Ki of 28.3 µM.

`NC(CNCC1CCCO1)P(=O)(O)O` (stereo not drawn) returned a Ki of 69.1 µM.

With `CC(C)CNCC(N)P(=O)(O)CC(Cc1ccccc1)C(=O)O` (stereo not drawn), affinity was put at a Ki of 15.2 µM.

`CC(C)(C)c1ccc(CNCC(N)P(=O)(O)O)cc1` (stereo not drawn) yielded a Ki of 71.1 µM.

`NC(CCC1CCCCC1)P(=O)(O)O` (stereo not drawn) had a Ki of 0.21 µM.

For the compound `CN(C)CCNCC(N)P(=O)(O)O` (stereo not drawn), the Ki turned out to be 72.6 µM.

`NC(CNCCN1CCNCC1)P(=O)(O)O` (stereo not drawn) gave a Ki of 55.8 µM.

With `COc1ccc(CCNCC(N)P(=O)(O)CC(Cc2ccccc2)C(=O)O)cc1` (stereo not drawn), the Ki came to 21.1 µM.

The compound `NC(CNC1CCCCCC1)P(=O)(O)CC(Cc1ccccc1)C(=O)O` (stereo not drawn) showed a Ki of 23.8 µM.

System in another assay: not listed separately
The experiment in a line: Inhibition of recombinant Neisseria meningitidis N-terminal His6-tagged alanyl aminopeptidase M1 expressed in Escherichia coli BL21 cells using Ala-AMC as substrate preincubated for 30 to 60 mins followed by substrate addition measured for 15 mins by spectrofluorimetric analysis.
As for `NCC(N)P(=O)(O)O` (stereo not drawn), the Ki worked out at 0.589 µM.

As for `CN(C)CCNCC(N)P(=O)(O)O` (stereo not drawn), the Ki turned out to be 26 µM.

Turning to `CNCC(N)P(=O)(O)O` (stereo not drawn), the Ki was 29.6 µM.
